Source: PubChem BioAssay
HCV NS3 hel inh: inhibitors of HCV NS3 helicase, primary screen, biochemical, Cy5 molecular beacon fluorescence. hit rate 0.56% among 290,000. Hepatitis C virus NS3 helicase. NS3 helicase DNA unwinding. inhibition, % at 10.9 µM;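 active means inhibition above the mean of all tested compounds plus 3 SD, set per campaign, cut at about 35% in these data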;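 further: 0% = DMSO wells and 100% = thioflavine S control wells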
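Measured by: Cy5 fluorescence, 0 and 60 min reads / Assay system: NS3 helicase fragment of HCV / Control set: low DMSO, high thioflavine S at 110 µM / Times: 1 h reaction at 25 °C, ATP-initiated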
Lipid droplet: inhibitors of hepatocyte lipid droplet formation, primary screen, imaging, high-throughput imaging, BODIPY stain. hit rate 0.4% among 240,000. AML12 mouse hepatocytes, oleate lipid droplets. AID 1656, 2009. inhibition, % at 6.5 µM;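 active means lipid droplet intensity inhibited by at least 50%, with more than 500 cells counted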
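Assay system: AML12 hepatocytes (mouse) / Also added: 100 µM oleic acid challenge / Times: overnight treatment with compound plus oleate / Detection: high-content imaging of BODIPY-stained droplets and DAPI nuclei / Evaluation: % inhibition of lipid droplet signal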
Tb MetRS inh: T. brucei MetRS inhibitors, primary screen, biochemical, luminescence; hit rate 0.4% among 360,000; AID 624268, 2012; purified T. brucei MetRS, ATP depletion, Kinase-Glo luminescence; inhibition, % at 11.9 µM;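 active means inhibition above a per-plate cutoff of the control wells' mean inhibition plus 3 SD, cut at about 5.5% in these data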;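 further: 0% = DMSO wells median and 100% = median of wells with control inhibitor compound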
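Measured by: Kinase-Glo luciferase luminescence reporting remaining unconsumed ATP. Material: purified T. brucei MetRS enzyme. Doses: 11.9 µM compound single dose, 0.9% DMSO. Medium: HEPES buffer containing pyrophosphatase, BSA, spermine, DTT. Times: 15 min preincubation, 2 h reaction, all 25 °C. Reagent: methionine, ATP and bulk E. coli tRNA.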
HCV core dimer: inhibitors of HCV core protein dimerization, primary screen, biochemical, TR-FRET, high-throughput; AID 1899, 2009; hit rate 0.33% among 300,000; TR-FRET GST/Flag-core106 dimerization, 1536-well; inhibition, % at 5 µM;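 active means inhibition above the mean of all tested compounds plus 3 SD, set per screening campaign, cut at about 45% in these data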
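assay system = GST-tagged and Flag-tagged HCV core protein residues 1-106 | controls = unlabelled core106 and no-GST-core106 wells | incubation = compound-protein-antibody incubation 4 h at 22.5 °C | probe or stimulus = Eu donor and XL665 acceptor anti-tag antibodies | read-out = % inhibition based on acceptor/donor emission ratio | signal = TR-FRET 671 and 617 nm emission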
Tb MetRS conf: T. brucei MetRS inhibitors, confirmation, biochemical, luminescence; inhibition, % at 11.9 µM; shares compounds with Tb MetRS inh; hit rate 93% among 1,400; T. brucei MetRS enzyme, luminescence (ATP depletion); in the data active means inhibition above about 7%
Jurkat tox: Jurkat T cell cytotoxicity, cytotoxicity control for T. brucei MetRS inhibitor project, luminescence, high throughput; shares compounds with Tb MetRS inh; Jurkat cells viability, ATP luminescence; inhibition, % at 8.3 µM; hit rate 12% among 1,400; AID 624413, 2012; in the data active means inhibition above about 15%;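 further: 0% = vehicle and 100% = reference inhibitor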
Tb MetRS inh FP: T. brucei MetRS inhibitors, orthogonal assay for T. brucei MetRS inhibitor project, biochemical, fluorescence polarization | shares compounds with Tb MetRS inh | purified T. brucei MetRS | inhibition, % at 11.9 µM | hit rate 44% among 1,400 | AID 651607, 2012; in the data active means inhibition above about 17%;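 further: 0% = vehicle wells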
Active calls of the source: *; x = no result shown. Sampled rows, rich in hits. Any-hit rate of the full collection: about 1.3%.

SMILES | HCV NS3 hel inh | Lipid droplet | Tb MetRS inh | HCV core dimer | Tb MetRS conf | Jurkat tox | Tb MetRS inh FP
Cc1cccc(OCCCC(=O)Nc2ccc(Br)cc2)c1 | -9 | -29 | 34* | -1 | 45* | 0 | 34*
Cn1c(N)c(C(=O)COC(=O)/C=C/c2cccc(Cl)c2)c(=O)n(C)c1=O | x | x | 0 | x | x | x | x
CCN(C(=O)CSc1nnc(-c2c[nH]c3ccccc23)o1)C1CCS(=O)(=O)C1 (stereo not drawn) | 10 | -10 | 7.3* | -1 | 13* | -4 | 12
Cc1cccc(NC(=O)CNC(=O)c2ccc(-n3cncn3)c([N+](=O)[O-])c2)c1C | x | x | 19* | -1 | 51* | -6 | 27*
Cc1nn(C(=O)c2cc3sccc3[nH]2)c(C)c1C | -10 | 1 | 9.2* | -3 | 17* | -7 | 6
Clc1ccc2nc(C3CCN(Cc4ccccc4)CC3)[nH]c2c1 | -8 | x | 11* | -5 | 9.8* | 4 | 4
CCOc1ccccc1NC(=O)C1CCCC1 | x | x | -1 | x | x | x | x
Cc1ccc(-n2nc3c(=O)n(CC(=O)NCc4ccccc4)nc(C)c3c2C)cc1 | -3 | 8 | 0 | 10 | x | x | x
CCc1ccc(NC(=O)c2ccc(OC)c([N+](=O)[O-])c2)cc1 | -8 | 14 | 1 | -1 | x | x | x
O=C(NNC(=O)c1cc(-c2ccc(Cl)c(Cl)c2)nc2ccccc12)Nc1ccccc1 | -7 | x | 45* | 10 | 94* | 2 | 81*
Cc1c(/C=N\NC(=O)c2c[nH]c3ccccc23)cnn1C | -4 | 5 | 0 | -6 | x | x | x
CCO[C@@H]1OC(C(=O)NCc2nc3ccccc3[nH]2)=C[C@H](C(C)(C)C)[C@H]1CCCO | x | x | 6.4* | -4 | 33* | 71* | 13
COc1cccc(-c2cnc(C(O)c3ccccc3)[nH]2)c1 (stereo not drawn) | x | x | 0 | x | x | x | x
COc1cccc(C2c3[nH]c4ccccc4c3C[C@H]3C(=O)N(C4CC4)CC(=O)N23)c1 (stereo partly drawn) | -2 | x | 16* | 0 | 30* | 8 | 22*
CN(CC(=O)Nc1c(Cl)cccc1Cl)C(=O)c1cccc(-n2cccc2)c1 | x | x | 0 | 33 | x | x | x
CN(CCc1nc2ccccc2[nH]1)Cc1nc(CC2CC2)no1 | 1 | 8 | 1 | -18 | x | x | x
Cc1ccc2[nH]c3c(NCCCN4CCCC4=O)ncnc3c2c1 | -3 | 12 | 21* | 2 | 36* | 2 | 25*
CCCOc1ccccc1C(=O)N(Cc1ccco1)C1CCS(=O)(=O)C1 (stereo not drawn) | 6 | x | 0 | 4 | x | x | x
CC(C)CNS(=O)(=O)c1ccc(CCC(=O)Nc2cc(Cl)ccc2Oc2ccccc2)cc1 | -6 | 40 | 3 | 15 | x | x | x
O=C(OCC(=O)c1c[nH]c2ccccc12)c1ccc(OC(F)F)cc1 | x | x | 12* | x | 31* | 4 | 29*
CC(C)OCCCN1CC(=O)N2C(c3cccc([N+](=O)[O-])c3)c3[nH]c4ccccc4c3C[C@H]2C1=O (stereo partly drawn) | -23 | -4 | 93* | 4 | 95* | 5 | 85*
C=CCc1cccc(CNc2nc3ccccc3n2C(C)C)c1O | -36 | x | 6.7* | -4 | 11* | 9 | 1
O=c1c2cc(Cl)ccc2[nH]c(=S)n1Cc1ccccn1 | -2 | -2 | 6.8* | -4 | 16* | 6 | 3
COc1ccc(N2CCN(C(=O)CCCSc3nc4ccccc4[nH]3)CC2)cc1 | -1 | -2 | 6.6* | -7 | 20* | 4 | 7
S=C(N/N=C/c1cccc2ccccc12)Nc1cccc(Cl)c1 | 2 | -6 | 5.8* | 1 | 0 | 5 | 3
SMILES | HCV NS3 hel inh | Lipid droplet | Tb MetRS inh | HCV core dimer | Tb MetRS conf | Jurkat tox | Tb MetRS inh FP
Cc1cc(C)cc(NCc2ccncc2)c1 | 2 | -2 | -1 | -10 | x | x | x
CCOC(=O)c1c(O)cc(C)cc1Nc1ccccc1 | -5 | -2 | 0 | 1 | x | x | x
COCCNC(=O)C1CCCN(C(=O)c2ccc(C(F)(F)F)nc2C)CC1 (stereo not drawn) | x | x | 0 | x | x | x | x
COc1ccccc1/C=C/C1(C(=O)NC2CCCC2)CC(=O)N1c1ccc(C)cc1 (stereo not drawn) | 7 | 24 | 0 | 2 | x | x | x
O=C(NCc1cccc(Cl)c1)c1cnn2c1NC(c1ccco1)CC2C(F)(F)F (stereo not drawn) | -2 | 8 | 10* | 1 | 23* | 1 | 14
O=C(NCCc1nc2ccccc2[nH]1)c1ccc(Cl)c([N+](=O)[O-])c1 | -8 | -4 | 94* | -12 | 100* | 6 | 97*
O=C(CSc1nc2ccccc2s1)N1N=C(c2cccs2)CC1c1ccc(F)cc1 (stereo not drawn) | -6 | -10 | -1 | 19 | x | x | x
COc1ccc(NC(=O)CC2C(=O)N(C)C(=S)N2CCc2ccccc2F)cc1 (stereo not drawn) | -6 | 2 | 35* | 1 | 46* | 1 | 20*
Cn1c(=NC(=O)c2ccc(S(=O)(=O)N3CCCc4ccccc43)cc2)sc2cc(S(C)(=O)=O)ccc21 | 1 | -15 | -1 | 0 | x | x | x
C=CCn1c(NCc2cc(Cl)ccc2O)nc2ccccc21 | -9 | -9 | 13* | -1 | 25* | 0 | 9
Nc1sccc1C(=O)NCc1ccccc1 | x | x | -1 | x | x | x | x
O=C(Nc1cccc(S(=O)(=O)N2CCOCC2)c1)c1ccc2ccccc2n1 | 6 | 16 | 0 | -3 | x | x | x
O=C(CCn1c(=O)[nH]c2ccccc2c1=O)N1CCN(c2cccc(C(F)(F)F)c2)CC1 | -5 | x | -1 | 12 | x | x | x
Cc1ccc(OCC(=O)NNC(=O)c2ccc(-n3cncn3)c([N+](=O)[O-])c2)cc1 | x | x | 16* | 1 | 41* | -4 | 17*
